PMI act = activators of human phosphomannose isomerase; P34949; purified human PMI, coupled resazurin fluorescence, 20 min; hits give high values; 1 = vehicle control, 0 substrate-free wells; activation factor at 20 µM; 190,000 compounds, 0.005% hits;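 active = activation factor of 2 or more at 20 µM, relative to plate controls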
m-calpain inh = blocks pig calpain II enzyme activity | purified calpain II, fluorogenic peptide substrate, 30 min | inhibition, % at 16 µM | 220,000 compounds, 0.37% hits;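 active = inhibition above about 50%, limit read from the data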
HMGR II inh = inhibitors of class II HMG-CoA reductase from Enterococcus faecalis; inhibition, % at 10 µM; purified E. faecalis HMGR, NADPH absorbance 340 nm kinetic; 190,000 compounds, 0.41% hits;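 active = inhibition above a set limit, the median over all tested compounds plus 3 SD, cut at about 9.5% in these data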;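 also: enzyme runs in reverse so mevalonate oxidation gives rising NADPH absorbance; 0% = complete reaction with DMSO and 100% = background rate lacking mevalonate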
Rad51 HR inh = Rad51 (human) homologous recombination inhibition | Q06609 | hRad51 DNA strand exchange, fluorescence dequenching | inhibition, % at 10 µM | 200,000 compounds, 0.085% hits;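 active = inhibition above 40% at the single screening dose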;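 also: 0% = DMSO control wells and 100% = blanks with heterologous ssDNA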
Target sequence (Q06609 whole entry, looked up): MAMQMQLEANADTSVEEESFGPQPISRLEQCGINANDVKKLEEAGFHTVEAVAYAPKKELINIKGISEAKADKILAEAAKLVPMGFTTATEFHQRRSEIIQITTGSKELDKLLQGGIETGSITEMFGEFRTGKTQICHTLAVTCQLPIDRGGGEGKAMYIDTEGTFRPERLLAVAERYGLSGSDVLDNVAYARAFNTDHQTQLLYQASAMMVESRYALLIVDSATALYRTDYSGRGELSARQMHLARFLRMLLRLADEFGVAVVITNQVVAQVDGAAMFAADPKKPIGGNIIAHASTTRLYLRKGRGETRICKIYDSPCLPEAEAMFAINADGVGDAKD
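Test system: preformed human Rad51 ssDNA filaments; also added: Donor/quencher-labelled 47-bp dsDNA substrate; doses: 10 µM final, single point; times: 37 °C 15-min filament assembly, 30-min compound preincubation, 15-min exchange; detection: FRET fluorescence dequenching, excitation 485 nm, emission 520 nm; read-out basis: Fluorescence-based percent inhibition, control- and blank-normalised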
PMI act hi M6P = PMI (human) activation, high substrate; P34949; coupled PMI enzyme assay, resazurin fluorescence, 20 min; hits give high values; 1 = untreated enzyme, 0 = substrate-free blank; activation factor at 20 µM; 190,000 compounds, 0.34% hits;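 active = activation factor of 2 or more at 20 µM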
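Test system – human PMI in coupled enzyme assay · Timing – 20 min incubation at room temperature · Detection – Diaphorase-driven resazurin-to-resorufin fluorescence, excitation 544, emission 590 nm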
Starred values were filed as active, the others as inactive. Hits are enriched below; roughly 1.1% of the tested compounds scored in any of these assays.

`O=C(N/N=C/c1ccc(O)cc1)c1ccc(COc2cc(Cl)ccc2Cl)o1` gave PMI act 0.9, m-calpain inh -204.9, HMGR II inh 11.7*, Rad51 HR inh 10.0 and PMI act hi M6P 0.9.
Screening O=C(OC1C[C@@H]2CC3C[C@H](C1)N2CC3=O)c1c[nH]c2ccccc12 (stereo not given in full) returned Rad51 HR inh -10.8.
For O=C(N[C@@H](Cc1ccccc1)C(=O)OCc1ccccc1)c1nc[nH]c1C(=O)N1CCN(c2ccccc2)CC1 the results were m-calpain inh 51.4* and Rad51 HR inh 3.1.
`FC(F)(F)c1nnc2ccc(NCc3ccccc3)nn12` gave PMI act 1, m-calpain inh 91.8*, HMGR II inh -6.0, Rad51 HR inh 18.4 and PMI act hi M6P 1.
For CCCCOC(=O)c1nc[nH]c1C(=O)OCCCC the results were PMI act 1, m-calpain inh -9.4, HMGR II inh 18.9*, Rad51 HR inh 8.7 and PMI act hi M6P 1.1.
Screening COc1ccc(CCNC(=O)/C(C#N)=C2\N=C(NC(=O)c3ccco3)c3ccccc32)cc1 returned m-calpain inh 11.0 and Rad51 HR inh 5.4.
Cc1cc(C(=O)Cn2c(CO)nc3ccccc32)c(C)n1C was read as m-calpain inh -11.2 and Rad51 HR inh -2.4.
`Cc1cc(C)c2nc(SC3CCOC3=O)cc(C)c2c1` (stereo not given) gave PMI act 1.5, m-calpain inh 38.1, HMGR II inh -7.1, Rad51 HR inh -9.6 and PMI act hi M6P 2.5*.
Screening CCN1CCN(C(c2cccs2)C(C)NS(=O)(=O)c2ccc(C)cc2)CC1 (stereo not given) returned PMI act 1, m-calpain inh 26.3, HMGR II inh 1.7, Rad51 HR inh -15.6 and PMI act hi M6P 1.
Screening COC(=O)C1=C(C)Nc2c(c(=O)n(C)c(=O)n2C)C1c1cccnc1 (stereo not given) returned PMI act 1, m-calpain inh -15.8, HMGR II inh 13.4*, Rad51 HR inh -0.3 and PMI act hi M6P 1.
Cc1ccc(C)[n+](CC(=O)c2ccc(-c3ccccc3)cc2)c1 was read as PMI act 1.1, m-calpain inh -43.4, HMGR II inh 0.5, Rad51 HR inh 6.0 and PMI act hi M6P 1.
For Cc1c(NS(=O)(=O)c2ccc3c(c2)Cc2ccccc2-3)c(=O)n(-c2ccccc2)n1C the results were PMI act 0.9, m-calpain inh -28.9, HMGR II inh 13.6* and PMI act hi M6P 1.
CCOc1cc(CNc2ccc(O)cc2)cc(Br)c1OCc1ccccc1F was read as PMI act 0.7, m-calpain inh 73.3*, HMGR II inh -1.4, Rad51 HR inh 2.5 and PMI act hi M6P 0.7.
`S=C(NCc1ccco1)N/N=C/c1ccc(Cl)cc1` gave PMI act 0.9, m-calpain inh 67.7*, HMGR II inh 1.5, Rad51 HR inh -1.0 and PMI act hi M6P 0.9.
`N/C(=N\OC(=O)Nc1ccccc1)c1ncc([N+](=O)[O-])s1` gave m-calpain inh -15.0.
For O=C1NC2(NN1c1ccccc1)C1CC3CC(C1)CC2C3 (stereo not given) the results were PMI act 1, m-calpain inh -4.5, HMGR II inh -13.4, Rad51 HR inh -6.1 and PMI act hi M6P 1.
COCCCNC(=O)c1ccc(N2CCCC2)c(NS(=O)(=O)c2ccc(C)cc2)c1 was read as PMI act 1.3, m-calpain inh 16.5, HMGR II inh -0.6, Rad51 HR inh -11.1 and PMI act hi M6P 2.2*.
For CCOC(=O)/C(C#N)=C/c1ccc(SC)cc1 the results were PMI act 1.1, m-calpain inh 5.7, HMGR II inh 14.0*, Rad51 HR inh 22.8 and PMI act hi M6P 1.1.
For O=C1c2c(O)cc(O)cc2O[C@@]12c1c(cc(O)c3c1O[C@H](c1ccc(O)cc1)[C@@H](O)C3)O[C@@H]2c1ccc(O)cc1 the results were PMI act 1, m-calpain inh -54.3, HMGR II inh 9.6*, Rad51 HR inh -7.1 and PMI act hi M6P 0.8.
For CCOC(=O)c1cc2cc([N+](=O)[O-])cc(OC)c2oc1=O the results were PMI act 0.9, m-calpain inh -17.4, HMGR II inh -1.5, Rad51 HR inh -5.5 and PMI act hi M6P 1.
